Test results published in ChEMBL document CHEMBL1149633, “Protection from endotoxic shock by EVK-203, a novel alkylpolyamine sequestrant of lipopolysaccharide” (Bioorg Med Chem, 2007).
Blank lines part the entries; values can stand above or below the compound they belong to. Active and inactive are the calls of the source. The rule behind the calls is not given here.

Key:
HEK293 = test: Inhibition of LPS-induced NF-kappaB induction in HEK293 cells co-transfected with TLR4, CD14 and MD2; assay type: functional, cell-based; settings: Homo sapiens
How it was run: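 HEK293 cells stably expressing TLR4, CD14, MD2 and an NF-κB/AP-1-driven secreted alkaline phosphatase reporter. Plated at ~10^5 cells/ml and grown to confluency. Stimulated with 10 ng/ml E. coli O111:B4 LPS plus serially diluted compound, then incubated overnight. seAP in the supernatant was read by chromogen at 620 nm.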

[1] = Binding affinity to LPS by BODIPY-TR-cadaverine displacement assay
How it was run: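 Fluorescence displacement of BODIPY-TR-cadaverine (5 μM) bound to E. coli O111:B4 smooth LPS (50 μg/ml), both in the mixture added to the wells. Compound serially diluted two-fold in 50 mM Tris pH 7.4 […], quadruplicates. Ex 580/em 620 nm at 25 °C. ED50 is the dose that displaces 50% of bound probe, taken from a four-parameter logistic fit.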

J774.A1 = test: Inhibition of nitric oxide production in LPS-stimulated mouse J774A.1 cells; assay type: functional, cell-based
How it was run: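 J774A.1 cells in RPMI-1640 with 10% FBS and 200 μg/ml L-arginine, 37 °C, 5% CO2. Plated at ~10^5 cells/ml, grown to confluency, then given 10 ng/ml E. coli O111:B4 LPS together with serially diluted compound for 16 h. Nitrite measured with Griess reagent (15 min, RT, dark) at 535 nm against a sodium nitrite standard curve.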

[2] = molecular target: T1, MAP kinase p38 (Homo sapiens) (UniProt O15264+Q15759+Q16539+P53778); test: Inhibition of p38MAPK phosphorylation in LPS-induced human whole blood neutrophils; assay type: tissue-based
T1 sequence (P53778 whole entry, looked up, chain 1 of 4): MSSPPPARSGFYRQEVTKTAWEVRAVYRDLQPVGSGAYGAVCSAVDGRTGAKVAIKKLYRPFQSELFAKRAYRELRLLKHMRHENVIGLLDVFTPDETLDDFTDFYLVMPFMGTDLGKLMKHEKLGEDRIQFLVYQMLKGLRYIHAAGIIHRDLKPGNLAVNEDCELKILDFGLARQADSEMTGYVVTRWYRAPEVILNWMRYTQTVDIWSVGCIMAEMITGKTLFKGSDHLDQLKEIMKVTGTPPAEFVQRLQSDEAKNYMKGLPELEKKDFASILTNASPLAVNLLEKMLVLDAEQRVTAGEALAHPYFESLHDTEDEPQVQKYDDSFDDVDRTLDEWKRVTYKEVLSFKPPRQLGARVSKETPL
T1 sequence (Q16539 whole entry, looked up, chain 2 of 4): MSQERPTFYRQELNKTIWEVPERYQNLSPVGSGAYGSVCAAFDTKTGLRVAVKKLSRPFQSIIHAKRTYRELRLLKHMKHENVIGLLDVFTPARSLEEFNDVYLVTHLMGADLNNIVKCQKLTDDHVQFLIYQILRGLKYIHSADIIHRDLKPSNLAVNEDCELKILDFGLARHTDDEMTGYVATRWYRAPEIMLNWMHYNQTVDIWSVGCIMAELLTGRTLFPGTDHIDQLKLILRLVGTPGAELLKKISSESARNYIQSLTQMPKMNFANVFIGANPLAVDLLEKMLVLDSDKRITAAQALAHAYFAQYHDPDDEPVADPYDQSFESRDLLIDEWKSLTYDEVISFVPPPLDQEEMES
T1 sequence (Q15759 whole entry, looked up, chain 3 of 4): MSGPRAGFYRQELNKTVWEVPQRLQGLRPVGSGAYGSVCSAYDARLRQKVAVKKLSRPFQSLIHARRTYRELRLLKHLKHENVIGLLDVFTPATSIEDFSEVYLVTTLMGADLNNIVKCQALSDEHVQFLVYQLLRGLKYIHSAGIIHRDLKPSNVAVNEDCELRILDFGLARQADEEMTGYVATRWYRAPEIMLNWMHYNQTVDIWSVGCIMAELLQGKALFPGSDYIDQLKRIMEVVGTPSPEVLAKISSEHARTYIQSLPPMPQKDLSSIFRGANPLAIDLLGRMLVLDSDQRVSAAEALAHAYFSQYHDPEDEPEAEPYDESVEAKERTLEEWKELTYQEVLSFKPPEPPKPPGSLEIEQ
T1 sequence (O15264 whole entry, looked up, chain 4 of 4): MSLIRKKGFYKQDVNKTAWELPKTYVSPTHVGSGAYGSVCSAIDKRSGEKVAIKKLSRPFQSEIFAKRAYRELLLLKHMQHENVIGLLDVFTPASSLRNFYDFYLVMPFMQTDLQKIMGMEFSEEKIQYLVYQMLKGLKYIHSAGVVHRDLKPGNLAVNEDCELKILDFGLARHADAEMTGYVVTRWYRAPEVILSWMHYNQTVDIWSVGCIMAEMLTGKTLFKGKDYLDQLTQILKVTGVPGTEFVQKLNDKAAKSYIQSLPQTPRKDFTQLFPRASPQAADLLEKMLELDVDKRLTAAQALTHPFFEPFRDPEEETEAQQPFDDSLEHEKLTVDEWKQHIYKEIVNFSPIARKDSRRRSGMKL

[3] = molecular target: T1, MAP kinase p38 (Homo sapiens); test: Inhibition of TNFalpha induced p38MAPK phosphorylation in human whole blood neutrophils; assay type: tissue-based
Blood [4] = test: Inhibition of LPS-induced TNFalpha production in human whole blood; assay type: functional, tissue-based
How it was run: (§1)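 EDTA-anticoagulated fresh whole blood from healthy human volunteers, mixed with an equal volume of 20 ng/ml E. coli O111:B4 LPS. Graded compound, diluted in saline, added at the same time. Incubated 4 h. TNF-α, IL-6 and IL-8 were quantified by multiplexed flow-cytometric bead array against recombinant standard curves.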

Blood [5] = test: Inhibition of LPS-induced IL6 production in human whole blood; assay type: functional, tissue-based; how it was run: as §1
Blood [6] = test: Inhibition of LPS-induced IL8 production in human whole blood; assay type: functional, tissue-based; how it was run: as §1
Mus musculus [7] = organism: Mus musculus; test: Prevention of LPS-induced lethality in D-galactosamine-primed CF1 mouse model of lethal endotoxic shock; assay type: functional, organism-based
Mus musculus [8] = test: Prevention of LPS-induced lethality in D-galactosamine-primed CF1 mouse model of lethal endotoxic shock at 8 mg/kg, sc administered concurrently to LPS administration; assay type: functional, organism-based; design: dose 8 mg/kg
How it was run: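 D-galactosamine-sensitized female CF-1 mice received 8 mg/kg s.c. at different times before or after i.p. LPS (200 ng/animal, 2× LD100, given at 0 h), including concurrent dosing. Survival recorded.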

Mus musculus [9] = test: Inhibition of LPS-induced plasma IL6 level in sc dosed mouse pretreated 1 hr before LPS challenge by CBA assay; assay type: functional, organism-based
How it was run: (§2)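 Female outbred CF-1 mice (9–11 weeks, 22–28 g), 5 per group. Graded compound or vehicle given s.c. at −1 h, then 200 ng LPS in saline i.p. at 0 h. Terminal cardiac-puncture blood taken under halothane at 1, 2 and 3 h. Plasma cytokines measured by mouse inflammation bead array.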

Mus musculus [10] = test: Inhibition of LPS-induced plasma TNFalpha level in sc dosed mouse pretreated 1 hr before LPS challenge by CBA assay; assay type: functional, organism-based; how it was run: as §2
Mus musculus [11] = test: Inhibition of LPS-induced plasma MCP1 level in sc dosed mouse pretreated 1 hr before LPS challenge by CBA assay; assay type: functional, organism-based; how it was run: as §2
Mus musculus [12] = organism: Mus musculus; test: Prevention of TNFalpha induced lethality in CF1 mouse; assay type: functional, organism-based
How it was run: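 Mice were challenged with 100 ng/animal of recombinant murine TNF-α, and lethality was assessed.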

Mus musculus [13] = test: Toxicity in mouse at 40 mg/kg, sc after 5 days; assay type: organism-based; design: dose 40 mg/kg, route subcutaneous; settings: in vivo, 120 h
How it was run: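 Female CF-1 mice were given 40 mg/kg s.c. in the lower flank daily for 5 days (200 mg/kg total), in 0.2 ml isotonic saline with human serum albumin at 66 mg/ml. They were monitored for external signs, and nephro- and hepatotoxicity were assessed by clinical chemistry on Day 6.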

[14] = molecular target: T1, MAP kinase p38 (Homo sapiens); test: Inhibition of p38MAPK phosphorylation in TNF-alpha-induced human whole blood neutrophils; assay type: protein assay

ED50 [1]: 3.14 µM | IC50 (J774.A1; Mus musculus, J774.A1): 2.22 µM | Activity [2]: Dose-dependent effect | Activity [3]: inactive | IC50 (Blood [4]; Homo sapiens, Blood): 3.85 µM | IC50 (Blood [5]; Homo sapiens, Blood): 4 µM | IC50 (Blood [6]; Homo sapiens, Blood): 3.08 µM | Activity [14]: inactive
Compound: CCCCCCCCCCCCCCC/C=C(/CCCCCCCCCCCCCC)CNCCCNCCCNCCCCNCCCN
IC50 (HEK293): 2.9 µM | Activity (Mus musculus [7]): Active | Activity (Mus musculus [8]): Active | Activity (Mus musculus [9]): Dose-dependent effect | Activity (Mus musculus [10]): Dose-dependent effect | Activity (Mus musculus [11]): Dose-dependent effect | Activity (Mus musculus [12]): inactive | Activity (Mus musculus [13]): Non-toxic

Compound: CCCCCCCCCCCCCCC/C=C(/CCCCCCCCCCCCCC)CNCCCNCCCNCCCCNCCCNCCCNC/C(=C\CCCCCCCCCCCCCCC)CCCCCCCCCCCCCC
IC50 (HEK293): 22 µM

Compound: CCCCCCCCCCCCCCCCC(CCCCCCCCCCCCCC)CNCCCNCCCNCCCCNCCCN (stereo not given)
IC50 (HEK293): 2.6 µM

IC50 (J774.A1; j774.a1): 1.79 µM | IC50 (Blood [4]): 14.2 µM | IC50 (Blood [5]): 11 µM | IC50 (Blood [6]): 16.4 µM
Compound: POLYMYXIN B [listing 1 of 2 here]

Compound: CCCCCCCCCCCCCCCCN(CCCCCCCCCCCCCCCC)CCCNCCCNCCCCNCCCN
IC50 (HEK293): 2.7 µM

ED50 [1]: 1.22 µM | Activity [2]: Dose-dependent effect | Activity [3]: inactive | Activity [14]: inactive
Compound: POLYMYXIN B [listing 2 of 2 here]
Activity (Mus musculus [7]): Active

Compound: CCCCCCCCCCCCCCCC(CCCCCCCCCCCCCCC)NCCCNCCCNCCCCNCCCNCCCNC(CCCCCCCCCCCCCCC)CCCCCCCCCCCCCCC
IC50 (HEK293): 21 µM

Compound: CCCCCCCCCCCCCCCC(CCCCCCCCCCCCCCC)NCCCNCCCNCCCCNCCCN
IC50 (HEK293): 2.7 µM
